# Experimental data taken from ChEMBL document CHEMBL1157645, “Synthesis of 2-(thienyl-2-yl or -3-yl)-4-furyl-6-aryl pyridine derivatives and evaluation of their topoisomerase I and II inhibitory activity, cytotoxicity, and structure-activity relationship” (Bioorg Med Chem, 2010).
# How the values were obtained:
# MCF7 = assay: Cytotoxicity against human MCF7 cells in presence of 10% fetal bovine serum; assay type: functional
# Procedure, shortened: (§1)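 Cells cultured per supplier's instructions and seeded at 2–4 × 10⁴ cells per well. On day 2 the medium was replaced with medium containing graded compound concentrations. On day 4 cell counting kit-8 was added for a further 4 h, and absorbance was read at 450 nm. Values are 50% inhibitory concentrations, given as mean from three experiments run in triplicate.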
# [1] = molecular target: T1, DNA topoisomerase 1 (Homo sapiens) (UniProt P11387); assay: Inhibition of human recombinant topoisomerase 1 assessed as inhibition of relaxation of supercoiled pBR322 DNA at 100 uM by agarose gel electrophoresis
# T1 sequence (whole entry): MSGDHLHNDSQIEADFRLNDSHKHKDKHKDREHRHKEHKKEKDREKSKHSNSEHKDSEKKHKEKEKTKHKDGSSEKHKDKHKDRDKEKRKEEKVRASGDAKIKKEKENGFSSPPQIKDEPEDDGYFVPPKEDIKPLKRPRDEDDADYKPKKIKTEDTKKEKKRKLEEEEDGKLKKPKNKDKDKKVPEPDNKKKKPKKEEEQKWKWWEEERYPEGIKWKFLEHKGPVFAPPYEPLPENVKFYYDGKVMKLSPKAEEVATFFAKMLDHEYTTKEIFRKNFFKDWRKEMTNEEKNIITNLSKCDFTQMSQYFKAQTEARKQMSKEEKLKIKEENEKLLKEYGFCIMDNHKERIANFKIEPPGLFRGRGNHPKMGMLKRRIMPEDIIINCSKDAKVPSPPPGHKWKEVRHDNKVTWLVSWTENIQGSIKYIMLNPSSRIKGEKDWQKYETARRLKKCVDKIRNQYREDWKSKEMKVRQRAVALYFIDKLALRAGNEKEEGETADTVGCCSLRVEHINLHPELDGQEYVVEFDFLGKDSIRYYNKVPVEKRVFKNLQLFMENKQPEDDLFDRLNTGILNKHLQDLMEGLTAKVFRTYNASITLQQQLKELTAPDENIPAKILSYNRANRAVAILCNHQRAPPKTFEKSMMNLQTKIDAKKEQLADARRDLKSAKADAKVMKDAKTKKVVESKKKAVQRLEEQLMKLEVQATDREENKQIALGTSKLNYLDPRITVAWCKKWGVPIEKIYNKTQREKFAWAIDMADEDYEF
# Procedure, shortened: (§2)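 100 ng pBR322 DNA was incubated with 0.4 units of recombinant human topo I, with or without compound (DMSO stocks at 20 mM), for 30 min at 37 °C in 10 mM Tris–HCl pH 7.9, 150 mM NaCl, 0.1% BSA, 1 mM spermidine and 5% glycerol. The reaction was stopped with sarkosyl/bromophenol blue/glycerol and run on 1% agarose in TAE at 15 V for 7 h. Relaxation was read from ethidium bromide staining.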
# [2] = molecular target: DNA topoisomerase 2-alpha (Homo sapiens) (UniProt P11388); assay: Inhibition of human recombinant DNA topoisomerase 2 assessed as inhibition of relaxation of supercoiled pBR322 DNA at 100 uM by agarose gel electrophoresis
# Procedure, shortened: (§3)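 pBR322 DNA was incubated with two units of human topo IIα, with or without compound (DMSO stocks at 20 mM), in 10 mM Tris–HCl pH 7.9 with 50 mM NaCl, 5 mM MgCl₂, 1 mM EDTA, 1 mM ATP and BSA, for 30 min at 30 °C. The reaction was stopped with EDTA and run on 1% agarose in TAE at 25 V for 4 h. Gels were stained with ethidium bromide, and supercoiled DNA was quantified under UV.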
# [3] = molecular target: DNA topoisomerase 2-alpha (Homo sapiens) (UniProt P11388); assay: Inhibition of human recombinant DNA topoisomerase 2 assessed as inhibition of relaxation of supercoiled pBR322 DNA at 20 uM by agarose gel electrophoresis; procedure, shortened: as §3
# HeLa = assay: Cytotoxicity against human HeLa cells in presence of 10% fetal bovine serum; assay type: functional, cell-based; procedure, shortened: as §1
# DU-145 = assay: Cytotoxicity against human DU145 cells in presence of 10% fetal bovine serum; assay type: functional, cell-based; procedure, shortened: as §1
# HCT-15 = assay: Cytotoxicity against human HCT15 cells in presence of 10% fetal bovine serum; assay type: functional, cell-based; procedure, shortened: as §1
# K562 = assay: Cytotoxicity against human K562 cells in presence of 10% fetal bovine serum; assay type: functional, cell-based; procedure, shortened: as §1
# [4] = molecular target: T1, DNA topoisomerase 1 (Homo sapiens); assay: Inhibition of human recombinant topoisomerase 1 assessed as inhibition of relaxation of supercoiled pBR322 DNA at 20 uM by agarose gel electrophoresis; procedure, shortened: as §2
# Sequence of DNA topoisomerase 2-alpha (Homo sapiens) (P11388 whole entry): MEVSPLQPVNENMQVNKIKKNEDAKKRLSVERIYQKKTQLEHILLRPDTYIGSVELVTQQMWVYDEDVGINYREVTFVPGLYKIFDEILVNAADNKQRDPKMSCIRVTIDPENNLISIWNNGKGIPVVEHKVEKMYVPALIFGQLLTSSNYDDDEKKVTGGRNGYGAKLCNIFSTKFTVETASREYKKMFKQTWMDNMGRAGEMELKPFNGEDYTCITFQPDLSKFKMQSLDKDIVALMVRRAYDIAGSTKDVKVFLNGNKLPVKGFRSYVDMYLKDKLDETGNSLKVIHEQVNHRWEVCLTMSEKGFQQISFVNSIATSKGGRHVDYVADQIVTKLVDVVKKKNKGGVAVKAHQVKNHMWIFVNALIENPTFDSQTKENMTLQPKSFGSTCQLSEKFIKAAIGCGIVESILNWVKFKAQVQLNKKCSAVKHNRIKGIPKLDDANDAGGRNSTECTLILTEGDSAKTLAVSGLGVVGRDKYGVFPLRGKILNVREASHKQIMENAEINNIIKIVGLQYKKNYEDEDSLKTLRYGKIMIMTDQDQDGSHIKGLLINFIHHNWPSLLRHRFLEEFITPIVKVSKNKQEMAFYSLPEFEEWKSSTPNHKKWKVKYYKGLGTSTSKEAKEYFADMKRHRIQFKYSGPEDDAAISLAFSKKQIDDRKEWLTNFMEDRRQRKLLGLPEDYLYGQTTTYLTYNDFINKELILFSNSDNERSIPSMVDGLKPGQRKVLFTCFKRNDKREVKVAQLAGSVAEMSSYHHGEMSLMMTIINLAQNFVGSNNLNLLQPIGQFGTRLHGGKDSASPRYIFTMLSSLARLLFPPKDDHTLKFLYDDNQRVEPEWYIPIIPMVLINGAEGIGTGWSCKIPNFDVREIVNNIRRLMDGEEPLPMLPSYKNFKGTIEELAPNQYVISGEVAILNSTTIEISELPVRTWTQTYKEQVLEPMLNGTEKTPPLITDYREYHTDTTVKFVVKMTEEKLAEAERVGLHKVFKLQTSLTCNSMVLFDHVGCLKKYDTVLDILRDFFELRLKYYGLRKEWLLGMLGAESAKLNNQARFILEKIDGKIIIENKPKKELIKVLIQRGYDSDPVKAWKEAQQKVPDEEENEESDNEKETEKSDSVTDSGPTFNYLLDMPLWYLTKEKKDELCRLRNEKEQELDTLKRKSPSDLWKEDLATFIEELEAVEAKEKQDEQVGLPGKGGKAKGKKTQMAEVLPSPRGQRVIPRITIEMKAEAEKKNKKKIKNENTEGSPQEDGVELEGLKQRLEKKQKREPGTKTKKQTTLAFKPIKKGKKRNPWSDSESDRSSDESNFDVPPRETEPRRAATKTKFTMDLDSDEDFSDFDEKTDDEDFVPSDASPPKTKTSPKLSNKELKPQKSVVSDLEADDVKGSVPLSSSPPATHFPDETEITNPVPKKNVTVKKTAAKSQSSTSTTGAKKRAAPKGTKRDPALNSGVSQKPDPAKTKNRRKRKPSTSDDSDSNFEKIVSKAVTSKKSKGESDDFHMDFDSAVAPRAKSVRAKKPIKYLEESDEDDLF
inhibition [1],inhibition [2],inhibition [3],inhibition [4],Structure (SMILES),IC50 (MCF7),IC50 (HeLa),IC50 (DU-145),IC50 (HCT-15),IC50 (K562)
8.2%,78.6%,63.8%,,Clc1ccc(-c2cc(-c3ccsc3)nc(-c3ccco3)c2)o1,21.3 µM,> 50 µM,18.9 µM,> 50 µM,22.4 µM
0%,63.1%,60.9%,,Clc1ccc(-c2cc(-c3ccsc3)nc(-c3ccccn3)c2)o1,21 µM,22.5 µM,10.9 µM,> 50 µM,21.9 µM
0%,64.1%,59.5%,,Clc1ccc(-c2cc(-c3ccsc3)nc(-c3ccccc3Cl)c2)o1,1.71 µM,8.07 µM,19.3 µM,4.57 µM,17.2 µM
0%,86.5%,60.8%,,Clc1ccc(-c2cc(-c3cccnc3)nc(-c3ccsc3)c2)o1,> 50 µM,> 50 µM,21.6 µM,> 50 µM,21.7 µM
29.8%,75.9%,65.7%,5.2%,Clc1ccc(-c2cc(-c3ccc(Cl)o3)cc(-c3ccsc3)n2)cc1,1.77 µM,8.41 µM,19.5 µM,5.19 µM,18.7 µM
6.7%,59.6%,46.3%,,Cc1ccccc1-c1cc(-c2ccc(Cl)o2)cc(-c2ccsc2)n1,1.23 µM,9.77 µM,24.8 µM,4.63 µM,18.4 µM
0%,20.5%,,,Clc1ccc(-c2cc(-c3ccoc3)cc(-c3ccsc3)n2)cc1,56.1 µM,4.14 µM,37.6 µM,> 100 µM,0.73 µM
,,,,COc1cccc2c1C(=O)c1c(O)c3c(c(O)c1C2=O)C[C@@](O)(C(=O)CO)C[C@@H]3O[C@H]1C[C@H](N)[C@H](O)[C@H](C)O1.Cl [DOXORUBICIN HYDROCHLORIDE],1.25 µM,,1.98 µM,2.32 µM,2.45 µM
7.5%,64.1%,56.7%,,Cc1cccc(-c2cc(-c3ccc(Cl)o3)cc(-c3ccsc3)n2)c1,1.28 µM,20.3 µM,17.9 µM,21.7 µM,20.2 µM
38.9%,42.5%,38.1%,6.3%,Clc1ccc(-c2cc(-c3ccc(Cl)o3)cc(-c3cccs3)n2)cc1,2.45 µM,21.3 µM,19.2 µM,14.2 µM,20.9 µM
2.6%,78.9%,70.2%,,Cc1ccc(-c2cc(-c3ccc(Cl)o3)cc(-c3ccsc3)n2)cc1,0.63 µM,16.2 µM,21.2 µM,7.41 µM,19.9 µM
0%,30.2%,,,Clc1ccc(-c2cc(-c3ccoc3)cc(-c3cccs3)n2)cc1,29.1 µM,5.53 µM,21.1 µM,50 µM,21.1 µM
16%,38.5%,25.5%,,Clc1ccc(-c2cc(-c3ccco3)nc(-c3cccs3)c2)o1,5.27 µM,18.8 µM,21.8 µM,> 50 µM,16 µM
9.1%,62.6%,34.7%,,Cc1ccc(-c2cc(-c3ccc(Cl)o3)cc(-c3ccsc3)n2)o1,1.42 µM,> 50 µM,18.5 µM,> 50 µM,23.3 µM
41.8%,21.8%,,9.3%,Cc1ccc(-c2cc(-c3ccc(Cl)o3)cc(-c3cccs3)n2)cc1,1.33 µM,16.3 µM,19.3 µM,9.89 µM,21.5 µM
,,,,CC[C@@]1(O)C(=O)OCc2c1cc1n(c2=O)Cc2cc3ccccc3nc2-1 [CAMPTOTHECIN],0.05 µM,0.63 µM,0.94 µM,0.64 µM,0.08 µM
42%,44.7%,32.7%,8.5%,Clc1cccc(-c2cc(-c3ccc(Cl)o3)cc(-c3cccs3)n2)c1,2.86 µM,12.8 µM,18.1 µM,15.5 µM,19.8 µM
41.3%,35%,15.4%,8%,Clc1ccc(-c2cc(-c3cccs3)nc(-c3ccccc3Cl)c2)o1,1.93 µM,18.5 µM,16.8 µM,6.19 µM,17.2 µM
,,,,COc1cc([C@@H]2c3cc4c(cc3[C@@H](O[C@@H]3O[C@@H]5CO[C@@H](C)O[C@H]5[C@H](O)[C@H]3O)[C@H]3COC(=O)[C@H]23)OCO4)cc(OC)c1O [ETOPOSIDE],1.66 µM,1.57 µM,2.45 µM,1.29 µM,2.84 µM
25.8%,51.5%,30.9%,,Clc1ccc(-c2cc(-c3cccnc3)nc(-c3cccs3)c2)o1,2.87 µM,14.6 µM,13 µM,1.24 µM,22.3 µM
0%,75.9%,75.4%,,Clc1cccc(-c2cc(-c3ccc(Cl)o3)cc(-c3ccsc3)n2)c1,4.26 µM,8.71 µM,10.4 µM,13.7 µM,23 µM
13.2%,14.2%,,,Cc1ccc(-c2cc(-c3ccoc3)cc(-c3ccsc3)n2)cc1,9.32 µM,1.47 µM,13 µM,44.8 µM,47.8 µM
2.7%,31.4%,,,Clc1ccc(-c2cc(-c3ccco3)cc(-c3cccs3)n2)cc1,24.6 µM,32.7 µM,> 100 µM,> 100 µM,> 100 µM
